{
  "source": "ChEMBL document CHEMBL4330127",
  "about": "“Discovery of Novel Pyruvate Dehydrogenase Kinase 4 Inhibitors for Potential Oral Treatment of Metabolic Diseases” (J Med Chem, 2019)",
  "key": {"[1]": {"system": "HCT-116", "experiment": "Induction of apoptosis in human HCT116 cells assessed as live cells at 25 uM after 24 hrs by Annexin V/propidium iodide staining based flow cytometry (reference value: 84.4%)", "type": "functional"}, "[2]": {"system": "HCT-116", "experiment": "Induction of apoptosis in human HCT116 cells assessed as necrotic cells at 25 uM after 24 hrs by Annexin V/propidium iodide staining based flow cytometry (reference value: 2.92%)", "type": "functional"}, "[3]": {"experiment": "Half life in human liver microsomes at 1 uM preincubated for 5 mins followed by NADPH/UDPGA addition by LC-MS/MS analysis", "type": "ADME, Microsome", "how_it_was_run": "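Pooled human liver microsomes (1.0 mg/mL) were preincubated with substrate (1 μM) at 37 °C for 5 min. NADPH and UDPGA were added and samples taken at 10, 20, 40 and 60 min. Reactions were quenched with acetonitrile, centrifuged, and the supernatant quantified by LC-MS/MS. Buspirone served as positive control.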"}, "[4]": {"system": "HCT-116", "experiment": "Induction of apoptosis in human HCT116 cells assessed as increase in cleaved-PARP expression at 10 to 50 uM after 24 hrs by Western blot analysis", "type": "functional, cell-based", "how_it_was_run": "(§1)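 HCT116 and RKO cells given a range of compound doses for 24 h; lysates probed by Western blot for apoptosis-related proteins (p53, BAX, BCLxL).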"}, "[5]": {"experiment": "Tmax in rat at 10 mg/kg, po", "type": "ADME, organism-based", "details": "in vivo"}, "[6]": {"biological_target": "Cellular tumor antigen p53 (Homo sapiens) (UniProt P04637)", "sequence (P04637 whole entry, looked up)": "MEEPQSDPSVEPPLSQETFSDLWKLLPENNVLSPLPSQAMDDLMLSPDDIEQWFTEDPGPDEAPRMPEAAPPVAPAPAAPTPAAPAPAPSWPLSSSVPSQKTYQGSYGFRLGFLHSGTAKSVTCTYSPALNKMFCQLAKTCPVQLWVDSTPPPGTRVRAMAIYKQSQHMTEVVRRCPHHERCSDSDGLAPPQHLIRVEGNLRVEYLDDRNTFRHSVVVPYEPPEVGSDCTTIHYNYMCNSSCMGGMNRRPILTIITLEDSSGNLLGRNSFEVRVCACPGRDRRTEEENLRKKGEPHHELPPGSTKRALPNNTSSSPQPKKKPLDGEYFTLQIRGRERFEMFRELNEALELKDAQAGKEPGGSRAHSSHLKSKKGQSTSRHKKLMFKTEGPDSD", "experiment": "Induction of p53 phosphorylation at Ser-15 residue in human HCT116 cells after 24 hrs by Western blot analysis", "type": "cell-based", "how_it_was_run": "as §1"}, "[7]": {"system": "RKO", "experiment": "Induction of apoptosis in human RKO cells assessed as necrotic cells at 50 uM after 24 hrs by Annexin V/propidium iodide staining based flow cytometry (reference value: 0.56%)", "type": "functional"}, "[8]": {"system": "HCT-116", "experiment": "Induction of apoptosis in human HCT116 cells after 24 hrs by Annexin V/propidium iodide staining based flow cytometry", "type": "functional, cell-based"}, "[9]": {"system": "RKO", "experiment": "Cell cycle arrest in human RKO cells assessed as accumulation at G1/G0 phase at 25 uM after 24 hrs in presence of oxaliplatin propidium iodide staining based flow cytometry (reference value: 44.3%)", "type": "functional", "how_it_was_run": "(§2)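 HCT116 and RKO cells were treated with compound alone or with oxaliplatin for 24 h before harvest. Cells were stained with propidium iodide, and DNA content was analysed by flow cytometry. Cell-cycle phase populations, including sub-G1, are given as percentages.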"}, "[10]": {"system": "RKO", "experiment": "Cell cycle arrest in human RKO cells assessed as accumulation at sub-G1 phase at 50 uM after 24 hrs propidium iodide staining based flow cytometry (reference value: 17.6%)", "type": "functional"}, "[11]": {"system": "Mast cell", "experiment": "Inhibition of degranulation in IgE-labeled bone marrow-derived mast cells (unknown origin) assessed as reduction in beta-hexosaminidase release by measuring absorbance at 10 uM preincubated for 1 hr followed by HSA stimulation and measured after 15 mins (reference value: 0.26 +/- 0.025)", "type": "functional"}, "[12]": {"system": "HCT-116", "experiment": "Cell cycle arrest in human HCT116 cells assessed as accumulation at sub-G1 phase at 10 uM after 24 hrs propidium iodide staining based flow cytometry (reference value: 17.8%)", "type": "functional", "how_it_was_run": "as §2"}, "[13]": {"system": "HCT-116", "experiment": "Antiproliferative activity against human HCT116 cells up to 50 uM up to 72 hrs by CCK8 assay", "type": "functional, cell-based", "how_it_was_run": "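HCT116 and RKO cells were treated with compound alone or with oxaliplatin and grown for 0–72 h. Viability was read by CCK-8 colorimetry at 450 nm.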"}, "[14]": {"system": "HCT-116", "experiment": "Induction of apoptosis in human HCT116 cells assessed as necrotic cells at 50 uM after 24 hrs by Annexin V/propidium iodide staining based flow cytometry (reference value: 2.92%)", "type": "functional"}, "[15]": {"system": "CHO-K1", "experiment": "Cytotoxicity against CHOK1 cells", "type": "cell-based", "details": "Cricetulus griseus"}, "[16]": {"system": "HCT-116", "experiment": "Induction of apoptosis in human HCT116 cells assessed as early apoptotic cells at 25 uM after 24 hrs by Annexin V/propidium iodide staining based flow cytometry (reference value: 4.36%)", "type": "functional"}, "[17]": {"system": "HCT-116", "experiment": "Induction of apoptosis in human HCT116 cells assessed as live cells at 50 uM after 24 hrs by Annexin V/propidium iodide staining based flow cytometry (reference value: 84.4%)", "type": "functional"}, "[18]": {"biological_target": "T1, [Pyruvate dehydrogenase (acetyl-transferring)] kinase isozyme 4, mitochondrial (Homo sapiens, UniProt Q16654)", "experiment": "Inhibition of PDK4 (unknown origin)"}, "[19]": {"system": "RKO", "experiment": "Cell cycle arrest in human RKO cells assessed as accumulation at G2/M phase at 25 uM after 24 hrs propidium iodide staining based flow cytometry (reference value: 23.3%)", "type": "functional", "how_it_was_run": "as §2"}, "[20]": {"experiment": "Clearance in rat at 5 mg/kg, iv", "type": "ADME, organism-based", "details": "in vivo", "how_it_was_run": "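Male rats given a single dose, 5 mg/kg intravenously or 10 mg/kg orally. Plasma PK parameters were reported as mean ± SD: AUCt, AUC∞, Cmax, Tmax, T1/2, CL, Vss and oral bioavailability F.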"}, "[21]": {"biological_target": "Cytochrome P450 2D6 (Homo sapiens, UniProt P10635)", "sequence (P10635 whole entry)": "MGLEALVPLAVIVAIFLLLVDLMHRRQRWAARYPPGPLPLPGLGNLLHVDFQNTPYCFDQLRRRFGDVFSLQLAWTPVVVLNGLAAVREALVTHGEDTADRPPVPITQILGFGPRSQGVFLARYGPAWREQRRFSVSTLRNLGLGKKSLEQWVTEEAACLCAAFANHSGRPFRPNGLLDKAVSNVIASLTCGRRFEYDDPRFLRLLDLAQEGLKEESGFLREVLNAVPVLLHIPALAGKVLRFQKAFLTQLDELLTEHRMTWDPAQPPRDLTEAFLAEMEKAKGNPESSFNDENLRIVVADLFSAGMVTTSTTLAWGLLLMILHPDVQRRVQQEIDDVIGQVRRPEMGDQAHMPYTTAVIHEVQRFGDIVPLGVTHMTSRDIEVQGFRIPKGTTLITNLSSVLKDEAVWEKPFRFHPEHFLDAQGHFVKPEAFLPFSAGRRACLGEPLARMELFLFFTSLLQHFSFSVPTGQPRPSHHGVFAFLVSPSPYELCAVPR", "experiment": "Inhibition of CYP2D6 in human liver microsomes assessed as reduction in dextromethorphan O-demethylation by tandem mass spectrometry analysis", "type": "ADME", "how_it_was_run": "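Pooled human liver microsomes incubated with compound at 0–50 μM final; CYP probe activities (phenacetin O-deethylation for 1A2, tolbutamide 4-hydroxylation for 2C9, omeprazole hydroxylation for 2C19, dextromethorphan O-demethylation for 2D6) run as a cocktail incubation and quantified by tandem MS; duplicates; IC50 derived.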"}, "[22]": {"biological_target": "UDP-glucuronosyltransferase 1A9 (Homo sapiens, UniProt O60656)", "sequence (O60656 whole entry)": "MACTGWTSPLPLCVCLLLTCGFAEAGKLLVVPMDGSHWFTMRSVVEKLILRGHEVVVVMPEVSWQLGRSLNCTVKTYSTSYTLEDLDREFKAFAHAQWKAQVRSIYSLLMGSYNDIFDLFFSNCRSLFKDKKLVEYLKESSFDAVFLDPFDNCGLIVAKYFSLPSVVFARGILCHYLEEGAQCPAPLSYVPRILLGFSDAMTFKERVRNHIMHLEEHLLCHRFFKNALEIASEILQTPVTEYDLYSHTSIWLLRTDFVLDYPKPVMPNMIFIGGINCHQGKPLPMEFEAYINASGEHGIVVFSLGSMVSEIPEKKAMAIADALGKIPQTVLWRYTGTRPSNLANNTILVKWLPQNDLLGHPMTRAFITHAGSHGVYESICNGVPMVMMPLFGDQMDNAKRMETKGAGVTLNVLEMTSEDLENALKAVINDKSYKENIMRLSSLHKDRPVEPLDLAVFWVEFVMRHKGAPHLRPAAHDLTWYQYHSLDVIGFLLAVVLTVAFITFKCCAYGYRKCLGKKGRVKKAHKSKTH", "experiment": "Inhibition of UGT1A9 in human liver microsomes assessed as reduction in mycophenolic acid glucuronidation by tandem mass spectrometry analysis", "type": "ADME", "how_it_was_run": "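Pooled human liver microsomes; test compound at final 0–50 μM in a cocktail incubation with probe substrates: midazolam 1′-hydroxylation (CYP3A), SN-38 glucuronidation (UGT1A1), trifluoperazine N-glucuronidation (UGT1A4), mycophenolic acid glucuronidation (UGT1A9), naloxone 3-glucuronidation (UGT2B7). Metabolites measured by tandem MS; IC50 determined; duplicate.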"}, "[23]": {"biological_target": "T1, [Pyruvate dehydrogenase (acetyl-transferring)] kinase isozyme 4, mitochondrial", "experiment": "Inhibition of PDK4 (unknown origin) at 10 uM relative to control"}, "[24]": {"system": "RKO", "experiment": "Cell cycle arrest in human RKO cells assessed as accumulation at G1/G0 phase at 25 uM after 24 hrs propidium iodide staining based flow cytometry (reference value: 39.9%)", "type": "functional", "how_it_was_run": "as §2"}, "[25]": {"system": "RKO", "experiment": "Induction of apoptosis in human RKO cells assessed as early apoptotic cells at 25 uM after 24 hrs by Annexin V/propidium iodide staining based flow cytometry (reference value: 9.62%)", "type": "functional"}, "[26]": {"system": "RKO", "experiment": "Induction of apoptosis in human RKO cells assessed as increase in cleaved-PARP expression at 10 to 50 uM after 24 hrs by Western blot analysis", "type": "functional, cell-based", "how_it_was_run": "as §1"}, "[27]": {"system": "RKO", "experiment": "Induction of apoptosis in human RKO cells assessed as live cells at 10 uM after 24 hrs by Annexin V/propidium iodide staining based flow cytometry (reference value: 82.4%)", "type": "functional"}, "[28]": {"experiment": "Metabolic stability in rat liver microsomes assessed as parent compound remaining after 30 mins by LC-MS/MS analysis", "type": "ADME, Microsome", "details": "read-out: Stability"}, "[29]": {"system": "L929", "experiment": "Cytotoxicity against mouse L929 cells", "type": "cell-based"}, "[30]": {"system": "HCT-116", "experiment": "Induction of apoptosis in human HCT116 cells assessed as increase in Bax expression at 10 to 50 uM after 24 hrs by Western blot analysis", "type": "functional, cell-based", "how_it_was_run": "as §1"}},
  "note": "Calls of active or inactive are those of the source. The calls are words filed in the database; no cut-off is given here.",
  "data": [
    {"smiles": "Cl.O=C1c2ccccc2C(=O)c2c1cccc2-c1cnn(C2CCNCC2)c1", "values": [
      {"measurement": "Activity", "setting": "[1]", "value": 49.4, "unit": "%"},
      {"measurement": "Activity", "setting": "[2]", "value": 19.6, "unit": "%"},
      {"measurement": "half-life at 1 µM", "setting": "[3]", "value": "> 1", "unit": "h"},
      {"measurement": "Activity", "setting": "[4]", "value": "Active"},
      {"measurement": "Tmax", "setting": "[5]", "value": 6, "unit": "h"},
      {"measurement": "Activity", "setting": "[6]", "value": "Dose-dependent effect"},
      {"measurement": "Activity", "setting": "[7]", "value": 0.006, "unit": "%"},
      {"measurement": "Activity", "setting": "[8]", "value": "Dose-dependent effect"},
      {"measurement": "Activity", "setting": "[9]", "value": 8.2, "unit": "%"},
      {"measurement": "Activity", "setting": "[10]", "value": 91.1, "unit": "%"},
      {"measurement": "OD", "setting": "[11]", "value": 0.2},
      {"measurement": "Activity", "setting": "[12]", "value": 14.4, "unit": "%"},
      {"measurement": "Activity", "setting": "[13]", "value": "Active"},
      {"measurement": "Activity", "setting": "[14]", "value": 20.2, "unit": "%"},
      {"measurement": "IC50", "setting": "[15]", "value": 36, "unit": "µM"},
      {"measurement": "Activity", "setting": "[16]", "value": 7.1, "unit": "%"},
      {"measurement": "Activity", "setting": "[17]", "value": 21.2, "unit": "%"},
      {"measurement": "IC50", "setting": "[18]", "value": 0.084, "unit": "µM"},
      {"measurement": "Activity", "setting": "[19]", "value": 21.6, "unit": "%"},
      {"measurement": "clearance", "setting": "[20]", "value": 11.4, "unit": "mL/min/kg"},
      {"measurement": "IC50", "setting": "[21]", "value": "> 50", "unit": "µM"},
      {"measurement": "IC50", "setting": "[22]", "value": "> 50", "unit": "µM"},
      {"measurement": "inhibition", "setting": "[23]", "value": 50.1, "unit": "%"},
      {"measurement": "Activity", "setting": "[24]", "value": 13.7, "unit": "%"},
      {"measurement": "Activity", "setting": "[25]", "value": 19.3, "unit": "%"},
      {"measurement": "Activity", "setting": "[26]", "value": "Active"},
      {"measurement": "Activity", "setting": "[27]", "value": 82.8, "unit": "%"},
      {"measurement": "remaining at 0.5 h", "setting": "[28]", "value": 67.8, "unit": "%"},
      {"measurement": "IC50", "setting": "[29]", "value": 35.8, "unit": "µM"},
      {"measurement": "Activity", "setting": "[30]", "value": "Active"}
    ]}
  ]
}
